High-throughput results from PubChem.
Shown are actives, neighbours in structure and some others; about 4.1% of the full set was active somewhere.
KCC2 mod – KCC2 (human) Cl- transport modulation; Q9H2X9; KCC2 cells, thallium flux FluoZin-2 fluorescence; B-score of Tl+ flux slope (higher = more flux/activation; lower = inhibition) at 10 µM; 190,000 tested, 2.2% active; AID 1456;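 active means thallium flux slope and its plate-corrected score both differing from the plate sample mean at a set confidence after two filtering rounds, in either direction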;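 further: slope of fluorescence scaled to starting intensity during 10 to 20 s after thallium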
KCNK3 block – human KCNK3 channel inhibition, primary screen. CHO-KCNK3 thallium flux, FluxOR fluorescence; active compounds read low. B-score at 10 µM. 340,000 tested, 0.84% active. AID 602410;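 active means B-score under library mean minus 4 SD, starting fluorescence ratio at most library mean plus 5 SD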;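 further: more negative B-score means stronger inhibition of thallium flux through KCNK3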
Target sequence (O14649 whole entry, looked up): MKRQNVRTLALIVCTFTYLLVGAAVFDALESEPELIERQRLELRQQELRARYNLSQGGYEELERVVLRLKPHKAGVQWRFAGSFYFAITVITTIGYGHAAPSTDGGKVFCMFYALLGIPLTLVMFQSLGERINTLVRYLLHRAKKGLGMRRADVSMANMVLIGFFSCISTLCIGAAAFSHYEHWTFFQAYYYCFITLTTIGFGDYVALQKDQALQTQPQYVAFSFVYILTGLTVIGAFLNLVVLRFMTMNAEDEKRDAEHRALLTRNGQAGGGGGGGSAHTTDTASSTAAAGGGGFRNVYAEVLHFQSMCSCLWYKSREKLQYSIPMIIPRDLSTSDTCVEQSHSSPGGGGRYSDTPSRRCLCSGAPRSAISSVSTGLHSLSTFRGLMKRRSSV
KCNQ1 inh – inhibitors of human KCNQ1 potassium channel; P51787; CHO-K1 KCNQ1, FluxOR thallium flux fluorescence; active compounds read high; B-score at 10 µM; 310,000 tested, 1.3% active; AID 2642;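 active means compounds whose thallium flux B-score, printed positive for inhibition, exceeds three library SD while starting fluorescence stays within three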;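 further: channel opened by potassium depolarization with thallium stimulus after 20 min compound exposure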
KCNQ1 act – human KCNQ1 channel potentiation or activation; P51787; CHO-K1 KCNQ1, thallium flux FluxOR fluorescence; active compounds read high; B-score at 10 µM; 310,000 tested, 0.35% active; AID 2648;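 active means fluorescence ratio B-score, a plate-corrected score, at least three library SD, with initial intensity B-score within 5 SD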
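Assay system: CHO-K1 cells stably expressing KCNQ1. Medium: assay buffer for compound exposure, DMSO matched across wells. Timing: 37 °C overnight plating, 90-min dark dye load, 20-min compound pretreatment. Signal: kinetic FluxOR fluorescence, 10 s baseline plus 110 s post-stimulus.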
hERG protect – shields human hERG channel from block by proarrhythmic agents; Q12809; CHO-hERG, FluxOR thallium flux, dofetilide IC70 present; activation (rescue from dofetilide block), less the hit threshold, % at 10 µM; 310,000 tested, 0.51% active; AID 1511;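 active means activation above the mean of controls blocked by dofetilide plus 5 SD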;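 further: thallium influx through hERG after potassium depolarization seen as dye fluorescence rise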
KCNK9 block – inhibitors of human KCNK9 two-pore domain potassium channel | Q9NPC2 | HEK293 KCNK9, FluxOR thallium flux fluorescence; active compounds read low | B-score at 10 µM | 310,000 tested, 1.2% active;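 active means ratio B-score over 3 SD below the library mean, with starting fluorescence within 5 SD of its mean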;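 further: negative B-score means less thallium flux so channel inhibition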
KCNQ1 inh valid – human KCNQ1 channel inhibition, validation assay. shares compounds with KCNQ1 inh. KCNQ1 cell line, FluxOR thallium flux fluorescence. inhibition, % at 10 µM. 1,600 tested, 93% active;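 active means primary screen active, with duplicate mean exceeding buffer control mean plus 3 SD of buffer wells, cut at about 28% in these data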
CHO KCNQ1 ctr – KCNQ1 inhibitor counter-screen hit in parental CHO cells | shares compounds with KCNQ1 inh | parental CHO-K1, FluxOR thallium flux fluorescence ratio; active compounds read low; zero means no signal rise above baseline | fluorescence ratio (Tl flux) at 10 µM | 1,600 tested, 21% active | AID 588366;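 active means mean of duplicate thallium-flux fluorescence ratios in parental host cells more than 5 SD below the buffer control mean, cut at about 0.38 in these data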;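 further: ratio is peak minus minimum fluorescence divided by baseline fluorescence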
KCNQ1 APC inh – confirmation of human KCNQ1 potassium channel inhibitors by electrophysiology; shares compounds with KCNQ1 inh; KCNQ1-CHO cells, automated patch clamp current; calls only at 10 µM; 490 tested, 20% active; AID 624120;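 active means KCNQ1 current drop exceeding 3 SD of negative control wells, seen in both duplicate runs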;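 further: steady state current during a 2 s step from -80 to +40 mV; negative values mean current inhibition and positive values mean potentiation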
KCNQ2 inh – KCNQ1 inhibitor that also blocks rat KCNQ2 channel. shares compounds with KCNQ1 inh. KCNQ2 cells, FluxOR thallium flux fluorescence. inhibition, % at 10 µM. 1,600 tested, 71% active. AID 651746;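 active means mean percent inhibition of the KCNQ2 thallium signal more than 5 SD above the buffer-only control wells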;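 further: KCNQ2 expressed in CHO cells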
KCNQ1 KCNE1 spec – KCNQ1 inhibitor that also blocks human KCNQ1/KCNE1 channel; shares compounds with KCNQ1 inh; AID 652147; KCNQ1/KCNE1 cells, FluxOR thallium flux fluorescence; 1,600 tested, 77% active; inhibition, % at 10 µM;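 active means mean percent inhibition of duplicate wells above the buffer-only control mean plus 3 SD of those controls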
Hits are given with their value; n = inactive; x = no result given.

SMILES | KCC2 mod | KCNK3 block | KCNQ1 inh | KCNQ1 act | hERG protect | KCNK9 block | KCNQ1 inh valid | CHO KCNQ1 ctr | KCNQ2 inh | KCNQ1 KCNE1 spec | others
FC(F)(F)c1nc(SCc2ccc(Cl)cc2Cl)n[nH]1 | n | n | 6 | n | n | n | n | n | n | n
Fc1ccc2[nH]c3c(c2c1)CN(C(=S)NCc1ccccc1)CC3 | n | n | 7 | n | n | n | 100 | n | 102% | 88% | KCNQ1 APC inh=n
CCOc1cc(/C=N/NC(=O)c2cc3c(ccc4ccccc43)o2)ccc1O | x | n | n | n | n | n | x | x | x | x
CC(=O)Nc1ccc(Br)c2ccccc12 | n | n | n | n | n | n | x | x | x | x
S=C(Nc1cccc(Cl)c1)NC1CCCCC1 | n | n | 8 | n | n | n | 49.5 | n | 59.7% | 61.5%
COc1ccc(C2NN=C(c3ccc(C)cc3)S2)cc1OC (configuration not stated) | x | n | n | n | n | n | x | x | x | x
CCOc1cc(Cl)c(S(=O)(=O)NCCCN2CCOCC2)cc1Cl | x | n | n | n | n | n | x | x | x | x
CCn1c(=NC(=O)C2COc3ccccc3O2)sc2c(C)ccc(OC)c21 (configuration not stated) | n | n | 7 | n | n | -8 | 85 | n | 110% | 121%
CCOC(=O)C1=C(C)N(C)C(C)=C(C(=O)OCC)C1c1ccc(C(=O)OC)cc1 | n | n | 6 | n | n | n | 105.5 | 0.303 | 114.7% | 151.0%
CCOC(=O)c1ccc(NC(=O)c2cccc(S(=O)(=O)N3c4ccccc4CC3C)c2)s1 (configuration not stated) | n | n | 7 | n | n | n | 89 | n | n | 110% | KCNQ1 APC inh=n
CC(C)N(Cc1ccccc1)C(=O)COC(=O)c1ccc(S(=O)(=O)N2CCOCC2)cc1 | x | n | x | x | x | x | x | x | x | x
Cn1c2c(c(=O)n(C)c1=O)C(C(F)(F)F)(C(F)(F)F)N=C(c1ccc(Cl)cc1)N2 | x | n | 7 | n | n | n | 62.0 | n | n | n
CSc1nc(Cl)c(Cc2ccc(OCC(C)C)cc2)c(N2CCOCC2)n1 | n | n | 8 | n | n | n | 110 | n | 103% | 136% | KCNQ1 APC inh=n
Cc1ccc(Cl)cc1N1CCN(C(=O)COc2ccc3c(c2)CCC3)CC1 | n | n | 7 | n | n | n | 118.0 | n | 121.0% | 170.0% | KCNQ1 APC inh=n
CCCCC(CC)C(=O)Nc1ccc(C#N)cc1 (configuration not stated) | n | n | n | n | n | n | x | x | x | x
CC(C)(C)c1ccc(C2=CSC3=NCCN23)cc1 | x | n | 7 | n | n | n | 43 | n | n | 46%
OCCN1CCN(C(=S)NC2CCCC2)CC1 | n | n | 10 | n | n | n | 83 | n | n | 110%
Cc1ccc(C)c(-c2cc(C(=O)Nc3nccs3)c3ccccc3n2)c1 | n | n | 8 | n | n | -7.8 | 88 | n | 102% | 125% | KCNQ1 APC inh=n
CCCc1nc(SCC(=O)NC2CC2)c2c(C)c(C)sc2n1 | x | n | n | n | n | n | x | x | x | x
O=C(NNC(=S)NCc1ccccc1)c1ccc(Br)o1 | n | n | n | n | n | n | x | x | x | x
COC(=O)c1sc(NC(=O)c2cc(-c3ccccc3)nc3ccccc23)c(C#N)c1C | x | n | 6 | n | n | n | 50 | n | 66% | 56%
